Reference: ChEMBL document CHEMBL1144472, “Pyrogallol-based molecules as potent inhibitors of the antiapoptotic Bcl-2 proteins” (J Med Chem, 2007)
Activity calls are given as the source filed them. No cut-off for these calls is given here.

Assays:
[1] = molecular target: T1, Apoptosis regulator Bcl-2 (Homo sapiens, UniProt P10415); test: Displacement of FAM-Bid BH3 peptide from human recombinant Bcl2 by FP-based binding assay
How it was run: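 Competitive fluorescence-polarization binding assay with recombinant human Bcl-2 and a fluorescently tagged Bid BH3 peptide as tracer. Ki values were derived from the competitive binding curves.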

[2] = molecular target: T1, Apoptosis regulator Bcl-2; test: Displacement of biotinylated Bim BH3 peptide from recombinant His-tagged Bcl2 by ELISA assay
MDA-MB-231 [3] = test: Induction of cell death in human MDA-MB-231 cells after 96 hrs by trypan blue exclusion assay; assay type: functional, cell-based
How it was run: (§1)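 MDA-MB-231 breast cancer cells were exposed to the inhibitor for 96 hours across a dose series that included 10, 100 and 1000 nM. Viability was scored by trypan blue exclusion.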

[4] = molecular target: T2, Induced myeloid leukemia cell differentiation protein Mcl-1 (Homo sapiens, UniProt Q07820); test: Displacement of FAM-Bid BH3 peptide from human Mcl1 by FP-based binding assay
[5] = molecular target: T2, Induced myeloid leukemia cell differentiation protein Mcl-1; test: Displacement of biotinylated Bim BH3 peptide from recombinant His-tagged Mcl1 by ELISA assay
MDA-MB-231 [6] = test: Induction of cell death in human MDA-MB-231 cells at 10 nM after 96 hrs by trypan blue exclusion assay; assay type: functional, cell-based; how it was run: as §1

T1 sequence (P10415 whole entry): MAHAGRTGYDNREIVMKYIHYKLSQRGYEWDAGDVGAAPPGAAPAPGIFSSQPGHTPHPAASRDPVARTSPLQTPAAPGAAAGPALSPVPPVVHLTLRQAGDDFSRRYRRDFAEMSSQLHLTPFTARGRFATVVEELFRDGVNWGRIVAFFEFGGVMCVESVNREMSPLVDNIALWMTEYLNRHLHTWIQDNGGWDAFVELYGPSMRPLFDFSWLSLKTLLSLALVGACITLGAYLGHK
T2 sequence (Q07820 whole entry): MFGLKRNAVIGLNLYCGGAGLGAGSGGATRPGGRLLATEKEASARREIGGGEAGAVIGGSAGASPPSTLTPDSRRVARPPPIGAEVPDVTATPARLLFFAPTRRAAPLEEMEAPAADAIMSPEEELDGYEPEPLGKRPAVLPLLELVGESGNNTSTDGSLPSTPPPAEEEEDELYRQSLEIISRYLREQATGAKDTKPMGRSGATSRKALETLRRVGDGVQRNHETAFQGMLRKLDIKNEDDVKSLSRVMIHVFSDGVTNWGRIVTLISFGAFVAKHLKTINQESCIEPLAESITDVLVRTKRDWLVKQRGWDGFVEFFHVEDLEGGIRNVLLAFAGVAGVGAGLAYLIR

Row | Compound | Ki [1] | IC50 [2] | Ki [4] | IC50 [5] | Activity (MDA-MB-231 [3]) | Activity (MDA-MB-231 [6])
1 | CC(C)c1cc(C(=O)Nc2ccccc2)c(O)c(O)c1O | 31900 nM |  |  |  | Dose-dependent effect | 
2 | CN(C)CC[C@H](CSc1ccccc1)Nc1ccc(S(=O)(=O)NC(=O)c2ccc(N3CCN(Cc4ccccc4-c4ccc(Cl)cc4)CC3)cc2)cc1[N+](=O)[O-] |  |  |  |  | Dose-dependent effect | 

The remaining molecules from weak to strong by Ki [1], led by results:

Row | Ki [1] | IC50 [2] | Ki [4] | IC50 [5] | Compound | Activity (MDA-MB-231 [3]) | Activity (MDA-MB-231 [6])
3 | 3100 nM | 38200 nM |  |  | CC(C)c1cc(C(=O)N2CCc3ccccc3C2)c(O)c(O)c1O | Dose-dependent effect | 
4 | 590 nM | 6600 nM |  |  | CC(C)c1cc(C(=O)N2CCc3ccc(S(=O)(=O)NCCc4ccccc4)cc3C2)c(O)c(O)c1O | Dose-dependent effect | 
5 | 110 nM | 330 nM | 150 nM | 39 nM | CN(CCCc1ccccc1)S(=O)(=O)c1cc(C(=O)N2CCc3ccc(S(=O)(=O)NCCc4ccccc4)cc3C2)c(O)c(O)c1O | Dose-dependent effect | Active
